Data set [1] is described as follows: (§1) Inhibition of ascaris-induced bronchoconstriction in Anaesthetized squirrel monkey after treatment with 3 mg/kg peroral dose. In kind it is functional. The conditions noted are these: route oral.
Data set [2] concerns the target 3',5'-cyclic-AMP phosphodiesterase 4A (Homo sapiens, UniProt P27815). Kind of data set: Inhibition of human Phosphodiesterase 4A isoform using construct representing the common region of spliced variants expressed as GST-fusion proteins in Sf9 cells.
Data set [3] is described as follows: Half-life in Squirrel monkey. The data set is classed as ADME. Conditions: in vivo.
Data set [4] in a line: (§2) Inhibition of ascaris-induced bronchoconstriction in Anaesthetized squirrel monkey after treatment with 0.5 mg/kg peroral dose. In kind it is functional. Conditions: route oral.
For data set [5], the system named is Ovis aries. Kind of data set: Inhibition of ascaris-induced bronchoconstriction in sheep after late treatment with 2 mg/kg intravenous dose.
Data set [6] has as its system Cavia porcellus. Kind of data set: Inhibition of the ovalbumin-induced bronchoconstriction in conscious guinea pigs after 0.5 hr pretreatment with 1 mg/kg administered intraperitoneally. The data set is classed as functional. Conditions: route intraperitoneal.
The species entered for the next data set is Homo sapiens. Kind of data set: Inhibition of LPS-induced TNF-alpha formation in human whole blood. In kind it is functional, organism-based.
The nature of data set [7]: Cmax in ferrets after 30mg/kg oral dose. On the set-up: dose 30 mg/kg, route oral. Conditions: ferret, in vivo. In kind it is ADME, organism-based, Mustela putorius furo. The gist of the method: (§3)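 Ferrets dosed orally at 30 mg/kg; emesis monitored, with plasma Cmax recorded.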
A short description of data set [8]: (§4) Inhibition of ascaris-induced bronchoconstriction in Anaesthetized squirrel monkey after treatment with 1 mg/kg peroral dose. In kind it is functional. The conditions noted are these: route oral.
Data set [9] can be described thus: as §2. The data set is classed as functional. The conditions noted are these: route oral. The source holds these as a separate data set.
The nature of data set [10]: as §1. In kind it is functional. The conditions noted are these: route oral. The source holds these as a separate data set.
The subject of data set [11] is Ovis aries. Kind of data set: Inhibition of ascaris-induced bronchoconstriction in sheep after early treatment with 2 mg/kg intravenous dose.
The nature of data set [12]: Half-life in Dog. The conditions noted are these: in vivo. In kind it is ADME, organism-based, Canis lupus familiaris.
Data set [13] is described as follows: Half-life in rat. The data set is classed as ADME, organism-based. Conditions: in vivo.
A short description of data set [14]: as §4. In kind it is functional. Conditions: route oral. This is another data set of the same source.
Data set [15] is described as follows: Bioavailability upon oral administration of compound. Conditions: rat, in vivo. The data set is classed as ADME, organism-based. An outline of the steps: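 Rat, oral dosing at 3 mg/kg in 60% PEG200; bioavailability determined, with plasma level also sampled at 6 h.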
Data set [16] deals with Ovis aries. Kind of data set: Inhibition of ascaris-induced bronchoconstriction in sheep after early treatment with 2 mg/kg intravenous dose. The data set is classed as functional. An outline of the steps:
(§5)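 Sheep, ascaris-induced bronchoconstriction; 2 mg/kg given iv 2 h before challenge; percent inhibition of early and late responses.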

Data set [17] relates to Cavia porcellus. In words: Inhibition of the ovalbumin-induced bronchoconstriction in conscious guinea pigs after 4 hr pretreatment with 1 mg/kg administered intraperitoneally. The data set is classed as functional. The conditions noted are these: route intraperitoneal.
In data set [18] the test system is Ovis aries. In words: Inhibition of ascaris-induced bronchoconstriction in sheep after late treatment with 2 mg/kg intravenous dose. In kind it is functional. An outline of the steps:
as §5

A further data set concerns Mustela putorius furo. Kind of data set: Emetic effect in ferrets to maximum 30 mg/kg oral dose. In kind it is functional, organism-based. The arrangement: dose 30 mg/kg. The gist of the method:
as §3

“And” between values parts separate entries of the source, which are not always exact repeats. Identical values can stand only once. The source made the active and inactive calls. The calls are words filed in the database; no cut-off is given here.

The term IC50 denotes the concentration at which inhibition is half-maximal. As a reminder, the half-life is the time in which the quantity being followed falls by half. One may read the Cmax as the maximum level reached in the sampled fluid or tissue. For orientation: bioavailability means the share of a dose that reaches the circulation, judged against a reference dose that is usually intravenous.

Sequence of 3',5'-cyclic-AMP phosphodiesterase 4A (P27815 whole entry, looked up, stated change not applied, the tested form may be a part, canonical isoform): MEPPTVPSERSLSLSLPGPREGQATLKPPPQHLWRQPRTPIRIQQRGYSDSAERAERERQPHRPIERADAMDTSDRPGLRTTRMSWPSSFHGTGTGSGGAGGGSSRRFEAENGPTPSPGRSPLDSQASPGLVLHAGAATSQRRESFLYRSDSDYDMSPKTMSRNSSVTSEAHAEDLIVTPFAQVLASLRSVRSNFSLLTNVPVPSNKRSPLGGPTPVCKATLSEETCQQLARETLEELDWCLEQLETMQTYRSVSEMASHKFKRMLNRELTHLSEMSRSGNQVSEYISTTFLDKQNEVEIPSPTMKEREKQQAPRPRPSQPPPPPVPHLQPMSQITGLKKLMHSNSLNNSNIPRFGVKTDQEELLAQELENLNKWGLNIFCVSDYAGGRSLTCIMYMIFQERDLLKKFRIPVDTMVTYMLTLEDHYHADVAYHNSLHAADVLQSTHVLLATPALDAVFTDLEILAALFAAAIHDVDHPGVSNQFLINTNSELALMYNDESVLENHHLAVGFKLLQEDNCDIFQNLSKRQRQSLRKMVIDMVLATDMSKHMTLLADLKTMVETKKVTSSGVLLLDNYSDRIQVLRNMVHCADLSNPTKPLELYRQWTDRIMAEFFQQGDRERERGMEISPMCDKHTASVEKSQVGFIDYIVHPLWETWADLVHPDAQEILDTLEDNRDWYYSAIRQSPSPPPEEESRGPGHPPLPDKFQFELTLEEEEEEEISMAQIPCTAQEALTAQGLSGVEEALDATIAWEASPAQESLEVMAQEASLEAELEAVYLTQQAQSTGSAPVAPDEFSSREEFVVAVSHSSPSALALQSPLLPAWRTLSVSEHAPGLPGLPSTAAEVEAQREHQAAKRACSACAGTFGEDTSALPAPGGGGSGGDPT

`Cc1c[n+]([O-])ccc1CC(c1ccc(C(O)(C(F)(F)F)C(F)(F)F)cc1)c1ccc(OC(F)F)c(OC(F)F)c1` (stereo in doubt) [listing 1 of 2 here]: the Efficacy in [1] is 59%; in data set [4] it was 38%; in the data set on Ovis aries [5] it was 90%; with Cavia porcellus [6], 82%; in data set [8], 33%; in data set [9], 26%. Moreover, the Efficacy in [10] was 100%; in the data set on Ovis aries [11], 62%; in data set [14] it was 63%. For the same compound, the IC50 is 1.3 nM and 4.2 nM in data set [2]; 300 nM in the data set listed under Homo sapiens. In addition, the half-life was 36 h in data set [3], 19 h in [12] and 10 h in data set [13]. The compound further returned a Cmax in data set [7] of 10 µM. The same compound had a bioavailability in [15] of 60%.
In the case of `CC(c1cc[n+]([O-])cc1)C(c1ccc(C(O)(C(F)(F)F)C(F)(F)F)cc1)c1ccc(OC(F)F)c(OC(F)F)c1` (single isomer, unassigned; diastereomer 2), the IC50 in data set [2] was 39 nM; in the data set listed under Homo sapiens, 7800 nM.
For the compound `Cc1cc(C(Cc2cc[n+]([O-])cc2)c2ccc(OC(F)F)c(OC(F)F)c2)ccc1C(O)(C(F)(F)F)C(F)(F)F` (stereo unspecified), the IC50 in [2] was 4.4 nM; in the data set filed under Homo sapiens (Homo sapiens, Blood), 1000 nM.
In the same order, the values of `Cc1c[n+]([O-])cc(C)c1CC(c1ccc(C(O)(C(F)(F)F)C(F)(F)F)cc1)c1ccc(OC(F)F)c(OC(F)F)c1` (stereo unspecified) are 57 nM and 5800 nM.
The compound `COc1ccc([C@]2(C#N)CC[C@@H](C(=O)O)CC2)cc1OC1CCCC1` [CILOMILAST] yielded a half-maximal inhibitory concentration (IC50) in the data set filed under Homo sapiens (Homo sapiens, Blood) of 18000 nM.
Turning to `[O-][n+]1ccc(CC(c2ccc(C(O)(C(F)(F)F)C(F)(F)F)cc2)c2ccc(OC(F)F)c(OC(F)F)c2)c(CO)c1` (stereo unspecified), the IC50 in [2] amounted to 38 nM; in the data set filed under Homo sapiens (Homo sapiens, Blood), 7900 nM.
As to `[O-][n+]1ccc(CC(c2ccc(C(O)(C(F)(F)F)C(F)(F)F)cc2)c2ccc(OC(F)F)c(OC(F)F)c2)cc1` (stereo unspecified), the Efficacy in data set [1] amounted to 96%; in the data set on Ovis aries [16], 85%; in the data set with Cavia porcellus [6] it was 0%; in the data set on Cavia porcellus [17] it was 58%; in the data set with Ovis aries [18] it was 95%. Also, the IC50 in data set [2] was found to be 4.2 nM; in the data set listed under Homo sapiens (Homo sapiens, Blood), 700 nM. Besides, the half-life in [3], in data set [12] and in data set [13] was above 48 h in each case. This compound had a Cmax in [7] of 14 µM. Also, the Emesis result with Mustela putorius furo was “inactive”.
As for `COc1ccc([C@H](Cc2ccncc2)c2ccccc2)cc1OC1CCCC1` [CDP840], the IC50 in data set [2] was determined as 4.2 nM; in the data set listed under Homo sapiens (Homo sapiens, Blood), 15000 nM.
On the same counts, the results for `CCc1c[n+]([O-])ccc1CC(c1ccc(C(O)(C(F)(F)F)C(F)(F)F)cc1)c1ccc(OC(F)F)c(OC(F)F)c1` (stereo unspecified) are 27 nM and 3900 nM.
On to `Cc1c[n+]([O-])ccc1CC(c1ccc(C(O)(C(F)(F)F)C(F)(F)F)cc1)c1ccc(OC(F)F)c(OC(F)F)c1` (racemic), for which the half-inhibitory concentration (IC50) is 2.1 nM in [2] and 400 nM in the data set filed under Homo sapiens.
Turning to `Cc1c[n+]([O-])ccc1CC(c1ccc(C(O)(C(F)(F)F)C(F)(F)F)cc1)c1ccc(OC(F)F)c(OC(F)F)c1` (stereo in doubt) [listing 2 of 2 here], in the data set with Mustela putorius furo, the Emesis entry was “inactive”.
Regarding `Cc1cc(C(O)(C(F)(F)F)C(F)(F)F)ccc1C(Cc1cc[n+]([O-])cc1)c1ccc(OC(F)F)c(OC(F)F)c1` (stereo unspecified), the IC50 in [2] stood at 32 nM; in the data set filed under Homo sapiens (Homo sapiens, Blood), 7800 nM.
In the same order, the values of `Cc1cc(CC(c2ccc(C(O)(C(F)(F)F)C(F)(F)F)cc2)c2ccc(OC(F)F)c(OC(F)F)c2)cc[n+]1[O-]` (stereo unspecified) are 18 nM and 300 nM.
For the compound `CC(c1cc[n+]([O-])cc1)C(c1ccc(C(O)(C(F)(F)F)C(F)(F)F)cc1)c1ccc(OC(F)F)c(OC(F)F)c1` (single isomer, unassigned; diastereomer 1), the results for the IC50 (in [2]; in the data set listed under Homo sapiens) were 39 nM and 23000 nM, respectively.
On the same counts, the results for `Cc1c[n+]([O-])ccc1CC(c1ccc(C(O)(C(F)(F)F)C(F)(F)F)cc1)c1ccc(OC(F)F)c(OC(F)F)c1` (single isomer, unassigned; enantiomer 2) are 23 nM and 3700 nM.
With `CC(=O)c1c[n+]([O-])ccc1CC(c1ccc(C(O)(C(F)(F)F)C(F)(F)F)cc1)c1ccc(OC(F)F)c(OC(F)F)c1` (stereo unspecified), the IC50 in data set [2] worked out at 2.7 nM; in the data set filed under Homo sapiens (Homo sapiens, Blood), 2900 nM.
In the same order, the values of `CC(O)c1c[n+]([O-])ccc1CC(c1ccc(C(O)(C(F)(F)F)C(F)(F)F)cc1)c1ccc(OC(F)F)c(OC(F)F)c1` (stereo unspecified) are 42 nM and 13000 nM.

The values above are taken from ChEMBL document CHEMBL1134922, “Substituted 4-(2,2-diphenylethyl)pyridine-N-oxides as phosphodiesterase-4 inhibitors: SAR study directed toward the improvement of pharmacokinetic parameters” (Bioorg Med Chem Lett, 2002).
